Where no end group is shown, it is not given here.
Assay: Radiolabel distribution study of 3H-P8 after IV or IN delivery
Assay type: in vivo
Settings: rat
Method in brief: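 Adult male SD rats (n = 6/route) were anaesthetised with ketamine/xylazine/acepromazine. They received 0.5 mg test compound plus 60 μCi tritiated label in 60 μL over 18 min, either by IV infusion or by IN drops to alternating nares every 2 min while supine. Blood was drawn 10 and 20 min after dosing ended. At 30 min: cardiac puncture, saline perfusion, then tissue scintillation counting. Concentrations were derived from DPM, tissue weight and specific activity; values beyond 2 SD were excluded as outliers.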

DEEEDEEL [P8, DEEEDEEL]
improvement of brain targeting, IN compared to IV delivery: approximately 4 fold

From paper PMC6218153 (Journal of Alzheimer's Disease Reports, 2018)
